From paper PMC5529739 (CPT: Pharmacometrics & Systems Pharmacology, 2017)

Experiments:
human IP receptor = conditions: human pulmonary arterial smooth muscle cells, cellular shape change; cited from earlier work
[1] = Population PK model of selexipag and ACT-333679 in PAH patients; assay type: in vivo, human; conditions: for Vd/F: human, plasma, oral; for AUC over a dosing interval at steady state, higher in PAH patients than in healthy subjects: patient model vs healthy subject model
platelet aggregation = conditions: clinically relevant concentrations, healthy subjects; cited from earlier work
[2] = cited from earlier work
[3] = range 100–1,800 μg; cited from earlier work
[4] = assay type: in vivo, human
How it was run: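 Oral b.i.d. dosing titrated in 200 μg steps to each patient's tolerated dose, max 1,600 μg b.i.d. Trough plasma samples at baseline and weeks 4–52, plus one week-16 window sample. Model-predicted steady-state AUC at the individual maintenance dose gave AUCcombined (1/38 parent + 37/38 metabolite); placebo exposure was set to 2.5 ng/mL. Lab values were averaged per subject over weeks 8–52, not imputed, and fitted by log-linear regression on log10 exposure and baseline.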

[5] = PAH patients, population estimate
[6] = body weight 96 kg vs reference patient 70 kg
[7] = total bilirubin 5 μmol/L vs reference 10 μmol/L
[8] = total bilirubin 25 μmol/L vs reference 10 μmol/L

## CC(C)N(CCCCOCC(=O)O)c1cnc(-c2ccccc2)c(-c2ccccc2)n1 [ACT‐333679]
Human IP receptor
  Potency in activating the human IP receptor relative to selexipag: 37 fold
[1]; [5]
  k43, transfer rate constant peripheral to central compartment ACT-333679: 0.18 h⁻¹
[1]; [6]
  AUCss, covariate effect on exposure over a steady-state dosing interval: −10%
[1]
  Vd/F: 4.65 L
  AUC over a dosing interval at steady state, higher in PAH patients than in healthy subjects: 20%
[1]; male vs female
  AUCss, covariate effect on exposure over a steady-state dosing interval: −13%
[1]; power coefficient, Vm=Vm,pop (bw/70)^coefficient
  Body weight on Vm/F, covariate effect: 0.88
[1]; [7]
  AUCss, covariate effect on exposure over a steady-state dosing interval: −20%
[1]; [8]
  AUCss, covariate effect on exposure over a steady-state dosing interval: +30%
Platelet aggregation
  Effect on platelet aggregation: no effect

## CC(C)N(CCCCOCC(=O)NS(C)(=O)=O)c1cnc(-c2ccccc2)c(-c2ccccc2)n1 [selexipag, Selexipag]
[1]; [5]
  k12, transfer rate constant central to peripheral compartment selexipag: 0.09 h⁻¹
  k21, transfer rate constant peripheral to central compartment selexipag: 0.06 h⁻¹
  ka, absorption rate constant: 0.71 h⁻¹
  kmet, metabolism rate constant selexipag to ACT-333679: 0.67 h⁻¹
[1]; PAH patients, population estimate, 70 kg, total bilirubin 10 μmol/L
  CL/F, apparent selexipag clearance: 19.10 L/h
[1]; body weight 51 kg vs reference patient 70 kg
  AUCss, covariate effect on exposure over a steady-state dosing interval: +30%
[1]; [6]
  AUCss, covariate effect on exposure over a steady-state dosing interval: −20%
[1]
  Vd/F: 12.9 L
  AUC over a dosing interval at steady state, higher in PAH patients than in healthy subjects: 30%
[1]; male vs female
  AUCss, covariate effect on exposure over a steady-state dosing interval: No change
[1]; power coefficient, CL=CLpop (bilirubin/10)^coefficient, bilirubin at baseline
  Total bilirubin on CL/F, covariate effect: −0.40
[1]; power coefficient, CL=CLpop (bw/70)^coefficient
  Body weight on CL/F, covariate effect: 0.61
[1]; power coefficient, Vp=Vp,pop (bw/70)^coefficient
  Body weight on Vp/F, covariate effect: 1.2
[1]; [7]
  AUCss, covariate effect on exposure over a steady-state dosing interval: −20%
[1]; [8]
  AUCss, covariate effect on exposure over a steady-state dosing interval: +30%
Platelet aggregation
  Effect on platelet aggregation: no effect
[2]; 99% confidence interval 0.46–0.78, P < 0.001
  Hazard ratio for a primary endpoint event (death or a complication associated with underlying PAH) vs placebo: 0.6
[2]
  NT pro-BNP levels in the presence of selexipag: significantly lower
[2]; week 26, across doses
  6-MWD difference between placebo and selexipag: 12 m
[3]
  Dose proportionality of PK: dose‐proportional
[4]; AUCcombined at steady state
  Probability of a treatment-emergent AE of hemorrhage and gastrointestinal hemorrhage: relationship to exposure: no statistically significant relationship to exposure
[4]; at the highest exposure, 12.03 μmol/L with placebo
  Total bilirubin, model-predicted: 10.58 µmol/L
[4]; at the highest exposure, 138.84 G/L with placebo
  Hemoglobin, model-predicted: 134.58 G/L
[4]; at the highest exposure, 667 with no exposure (placebo)
  Plasma NT pro-BNP, model-predicted: 475 ng/mL
[4]; at the highest predicted steady-state exposure, reference patient, 369 m on placebo
  6-MWD at steady state, model-predicted: 392 m
